According to the array DNA melting data of Ke et al. (doi:10.1101/2024.01.08.574731):

Assays:
[1] = folding enthalpy; higher = less favourable; fluorescence melt of hairpins on a sequencing array, two-state fit; settings: sodium 0.088 M
Method in brief: (§1)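 On a sequenced MiSeq flow cell, library hairpins with annealed Cy3 and quencher oligos were imaged for Cy3 fluorescence in 2.5 °C steps up to 60 °C, in 50 mM Na-HEPES pH 8.0, 25 mM NaCl. Normalisation used pre-quench Cy3 and control constructs. Bootstrapped two-state fits gave melting temperature and folding enthalpy, combined by inverse variance across four replicates and with fitted temperatures raised by 9.35 °C to match UV melts.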

[2] = melting temperature; fluorescence melt of hairpins on a sequencing array, two-state fit, raised by 9.35 °C to match UV melts; settings: sodium 0.088 M
Method in brief: as §1

Sequence | folding enthalpy [1] | Tm [2]
GCTAACCGAAAGGTGAGC (((.(((....))).))) | -32.1 kcal/mol | 59.7 °C
GGGCTGTCGAAAGACCCC (((..(((....)))))) | -18.4 kcal/mol | 44.1 °C
GCGGCTACGAAAGTACGC (((..(((....)))))) | -21.6 kcal/mol | 47.6 °C
GCGTAACGAAAGTTTCGC (((.(((....))).))) | -41.3 kcal/mol | 57 °C
GCACGGCGAAAGCCATGC (((.(((....))).))) | -36 kcal/mol | 55.1 °C
GATCGCGGGGCGATC ((((((...)))))) | -29.8 kcal/mol | 68 °C
GCTATGGGAAACCATAAC (.(((((....))))).) | -12.8 kcal/mol | 28.7 °C
CGTAAACGGAAACGTACG (((..(((....)))))) | -23.5 kcal/mol | 34.8 °C
GGTACCGAAAGGTTACC ((((((....))).))) | -26.4 kcal/mol | 50 °C
GCACTGCGAAAGCGATGC (((..((....))..))) | -19.7 kcal/mol | 45 °C
GCTCTGGGAAACTGGAGC ((((..(....)..)))) | -34.1 kcal/mol | 45.9 °C
GCCTCCGAAAGGAAAGGC ((((((....)))..))) | -29.6 kcal/mol | 53 °C
GCGTCAGGAAACTGGCGC (((.(((....))).))) | -43.8 kcal/mol | 63 °C
GCCCTGCGAAAGCCCGGC (((..((....))..))) | -23 kcal/mol | 39.1 °C
GCTAGGTCGAAAGACAGC (((..(((....)))))) | -18.1 kcal/mol | 39.6 °C
GATCTTCCATAAGATC ((((((....)))))) | -33.9 kcal/mol | 43.4 °C
GATCGCAGAAGCGATC ((((((....)))))) | -30.8 kcal/mol | 66.9 °C
GCCGTCGAAAGACTAGGC ((((((....)))..))) | -35.5 kcal/mol | 52.8 °C
GTCCCGCGAAAGCGGAC (((.(((....)))))) | -9.81 kcal/mol | 56.3 °C
GACCATGCGAAAGCAGTC (((..(((....)))))) | -10.6 kcal/mol | 30.2 °C
GATCTACTCGTAGATC ((((((....)))))) | -50.1 kcal/mol | 53.8 °C
GCGCGAGGAAACTTGCGC ((((.((....)).)))) | -38.1 kcal/mol | 65.6 °C
GATTCCGGAAACGGAATC (((((((....))))))) | -42.5 kcal/mol | 64.7 °C

Sequence | folding enthalpy [1] | Tm [2]
CGAGCGGAAACGCCTTCG ((((((....)))..))) | -10.7 kcal/mol | 32 °C
GATCTAGCAATAGATC ((((((....)))))) | -39.6 kcal/mol | 47.6 °C
GGAATAGCGAAAGCTTCC (((..(((....)))))) | -20.2 kcal/mol | 39.2 °C
GCCACGCGAAAGCTCGGC (((..((....))..))) | -22 kcal/mol | 51.2 °C
GGGAACGAAAGTTCACCC ((((((....)))..))) | -20.7 kcal/mol | 51.6 °C
GATCTTTCAGAAGATC ((((((....)))))) | -34.1 kcal/mol | 44.3 °C
GATCGTACCACGATC ((((((...)))))) | -33.7 kcal/mol | 57.3 °C
GTCGGAGCGAAAGCTGAC (((..(((....)))))) | -22.1 kcal/mol | 44.3 °C
GAGATAGGAAACTATCTC (((((((....))))))) | -35 kcal/mol | 53.1 °C
GTAGCTGGAAACAACTAC ((((.((....)).)))) | -27.2 kcal/mol | 35.9 °C
GATGAAGGAAACTTCATC (((((((....))))))) | -40.9 kcal/mol | 53.5 °C
GGCTTCGAAAGAATCGCC ((((((....)))..))) | -27.7 kcal/mol | 35.8 °C
GCAGCGGCGAAAGCCTGC (((..(((....)))))) | -12.9 kcal/mol | 52.2 °C
GGTAGAGGAAACTCTATC (.(((((....))))).) | -26.9 kcal/mol | 37.1 °C
GCAAACGAAAGTTAATGC ((((((....)))..))) | -14.7 kcal/mol | 30.6 °C
GTAAGCGGAAACACTTAC (((((.(....).))))) | -29.8 kcal/mol | 35.6 °C
GTTGGGGGAAACCCTGAC ((..(((....)))..)) | -23.8 kcal/mol | 35.6 °C
GCAAATGGAAACGTTTGC (((((.(....).))))) | -38.1 kcal/mol | 49.6 °C
GATCACGTTTGTGATC ((((((....)))))) | -40.4 kcal/mol | 58.5 °C
GTGCAAGGAAACTTGCAC (((((((....))))))) | -31.8 kcal/mol | 65.8 °C
GCACGTGCGAAAGCATGC (((..(((....)))))) | -8.57 kcal/mol | 40.4 °C
GATCCGCACGCGGATC ((((((....)))))) | -39.1 kcal/mol | 67.6 °C
GATTCAGGAAACTGAATC (((((((....))))))) | -36.9 kcal/mol | 55.7 °C

Sequence | folding enthalpy [1] | Tm [2]
GGGTGGGGAAACCCATCC ((.((((....)))).)) | -34.7 kcal/mol | 54.2 °C
GCACAGCGAAAGCTCAGC ((..(((....)))..)) | -10.5 kcal/mol | 33.9 °C
GCGCCGCGAAAGCAGAGC ((.(.((....)).).)) | -27.8 kcal/mol | 66.7 °C
GATCGAAGACTCGATC ((((((....)))))) | -30.3 kcal/mol | 48.5 °C
GCCGCGCGAAAGCCAGGC (((..((....))..))) | -27.8 kcal/mol | 62 °C
GATCCGCTACCGGATC ((((((....)))))) | -48 kcal/mol | 56.8 °C
GATCCATTAGTGGATC ((((((....)))))) | -36.8 kcal/mol | 53 °C
GATCCATTTGTGGATC ((((((....)))))) | -44.5 kcal/mol | 54.7 °C
GCAATGCGAAAGCCTTGC ((((.((....)).)))) | -27.6 kcal/mol | 53.9 °C
GCGGGTAGCCGC ((((....)))) | -24.2 kcal/mol | 64 °C
GAACAGCCGAAAGGCTTC (((..(((....)))))) | -5.48 kcal/mol | 24.5 °C
GATCAGACTGCTGATC ((((((....)))))) | -28.1 kcal/mol | 48.3 °C
GAGTACGAAAGTACTC ((((((....)))))) | -35.7 kcal/mol | 64.8 °C
GTATGGGGAAACCTGTAC (((..((....))..))) | -17.1 kcal/mol | 32.2 °C
GATCGGCGCTCCGATC ((((((....)))))) | -37.8 kcal/mol | 56.9 °C
GCGCGACGAAAGTCTCGC (((.(((....))).))) | -34.3 kcal/mol | 60.6 °C
GCGATTGGAAACAATCGC (((((((....))))))) | -39.5 kcal/mol | 69 °C
GTGGCGGGAAACTGCCGC (.(((.(....).))).) | -22.2 kcal/mol | 53.5 °C
GGCGATCGAAAGATGCC (((.(((....)))))) | -37.8 kcal/mol | 55 °C
GCAATGCGAAAGCAGTGC (((.(((....))).))) | -33.6 kcal/mol | 65.6 °C
GATCTAATGATAGATC ((((((....)))))) | -20.4 kcal/mol | 36.2 °C
GTAGACGAAAGTCGGTAC ((((((....)))..))) | -11.8 kcal/mol | 34.6 °C
GATCGTGCGAACGATC ((((((....)))))) | -32.9 kcal/mol | 64.1 °C

Sequence | folding enthalpy [1] | Tm [2]
GTCAATCGAAAGATGAC (((.(((....)))))) | -25.7 kcal/mol | 45.9 °C
GATACCGAAAGGTTCATC ((((((....)))..))) | -12.4 kcal/mol | 32 °C
GACACAGGAAACTGCGTC (((.(((....))).))) | -23.4 kcal/mol | 45.3 °C
CGCGGACTCCTCCGCG ((((((....)))))) | -37.2 kcal/mol | 68.9 °C
GTTATCGGAAACGATGAC ((.((((....)))).)) | -25.2 kcal/mol | 47.1 °C
GGATTTGGAAACAGATCC ((((.((....)).)))) | -30.7 kcal/mol | 41.5 °C
GGCTCTCCGAAAGGAGCC (((..(((....)))))) | -15 kcal/mol | 49 °C
GGCTCGGGAAACCGAACC ((.((((....)))).)) | -29.7 kcal/mol | 48.8 °C
GACCATGGAAACATGGCC (.(((((....))))).) | -15.2 kcal/mol | 46 °C
GCTACTGCGAAAGCAAGC (((..(((....)))))) | -11.4 kcal/mol | 34.7 °C
GCTACTGGAAACAGTAGC (((((((....))))))) | -44.5 kcal/mol | 64 °C
GGATACGAAAGTACATCC ((((((....)))..))) | -17.1 kcal/mol | 34.5 °C
GCGCAGCGAAAGCTAGGC ((..(((....)))..)) | -5.67 kcal/mol | 39.7 °C
GGACCAGGAAACTGGTCC (((((((....))))))) | -32.4 kcal/mol | 68.1 °C
GCTTGCCGAAAGGCAGC (((.(((....)))))) | -14.4 kcal/mol | 60.1 °C
GCTCCACCGAAAGGTAGC (((..(((....)))))) | -17.2 kcal/mol | 33.9 °C
GCTAGGCGAAAGCCCGGC ((..(((....)))..)) | -16.9 kcal/mol | 45.6 °C
CGTGCCCGGAAACGGACG (((..(((....)))))) | -14.8 kcal/mol | 32.9 °C
GTCTCGAAAGAGAC (((((....))))) | -24.8 kcal/mol | 60.5 °C
GGATGAGCGAAAGCTTCC (((..(((....)))))) | -11.4 kcal/mol | 39.4 °C
GAGTCCGAAAGGAGCCTC ((((((....)))..))) | -14.3 kcal/mol | 34 °C
GATCTAGGAAACTAGGTC ((.((((....)))).)) | -34.3 kcal/mol | 38.6 °C
GTGTGCGAAAGCATTCAC ((((((....)))..))) | -15.8 kcal/mol | 38.3 °C
